Assay results taken from publication PMC5673027 (International Journal of Oncology, 2017).
“Also recorded” adds a separate entry of the source.

Assays:
CDK6/cyclin D1 = CDK6/cyclin D1 (Homo sapiens, UniProt Q00534); experiment: In vitro CDK6 kinase assay; assay type: biochemical; settings: for effect on CDK6 enzyme activity (in words): 0.5 mM (Fig. 7G, H), Rb substrate; for inhibition at 500 µM: read-out: inhibition of CDK6 activity
Outline: (§1)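 Kinases were purified CDK2/cyclin A2, CDK4/cyclin D1 and CDK6/cyclin D1, each pre-incubated with test compound for 10 min at room temperature, mostly at 0.5 mM, with some dose series. Reaction used 15 µM ATP, 2 µCi [γ-32P]ATP and 5 µg protein substrate (H1 histone for CDK2) at 30°C for 20 min, stopped with 20 mM EDTA. Read by SDS-PAGE autoradiography, bands expressed as percent of control.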

CDK4/cyclin D1 = CDK4/cyclin D1 (Homo sapiens, UniProt P11802); experiment: In vitro CDK4 kinase assay; assay type: biochemical; settings: for effect on CDK4 enzyme activity (in words): 0.5 mM (Fig. 7E, F), Rb substrate
Outline: as §1

CDK1/cyclin B1 = CDK1/cyclin B1 (Homo sapiens, UniProt P06493); experiment: In vitro CDK1 kinase assay; assay type: biochemical; settings: for inhibition of CDK1 enzyme activity: quantification of band intensities, Fig. 1C/D, H1 histones; for effect on CDK1 enzyme activity (in words): in vitro kinase assay, H1 histone phosphorylation
Outline: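 Purified CDK1/cyclin B1 complex in kit reaction buffer, pre-incubated with test compound at various concentrations for 10 min at room temperature. Phosphorylation run with 15 µM ATP, 2 µCi [γ-32P]ATP and 5 µg H1 histone at 30°C for 20 min, then stopped with 20 mM EDTA (final). Products resolved by 10% SDS-PAGE and autoradiographed; bands quantified as percent of control. Done 3–6 independent times.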

CDK2/cyclin A2 [1] = target: T1, CDK2/cyclin A2 (Homo sapiens, UniProt P24941); experiment: In vitro CDK2 kinase assay; assay type: biochemical; settings: for effect on CDK2 enzyme activity (in words): 0.5 mM (Fig. 7), pre-incubated 10 min, H1 histones
Outline: as §1

HCT-116 cells = experiment: MTT cytotoxicity assay; assay type: cell-based, human; settings: Homo sapiens, HCT-116, 72 h, read-out: MTT assay HCT-116 72 h (IC50)
Outline: (§2)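 HCT-116 cells kept in McCoy's 5A with 10% FBS, seeded overnight at 20,000 cells/well, then exposed to test compounds at various concentrations for 72 h. Viability read by MTT. IC50 taken from the concentration series. Experiments repeated 3–6 times independently.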

MTT cytotoxicity assay = assay type: cell-based, human; settings: human, HCT-116 colorectal carcinoma cells
Outline: as §2

CDK2/cyclin A2 [2] = target: T1, CDK2/cyclin A2; settings: in vitro kinase assays; cited from earlier work
[3] = target: cellular CDK1 in HCT-116 cells (Homo sapiens, UniProt P06493); experiment: Acetylation of cellular CDK1 in HCT-116 cells; assay type: cell-based; settings: 0.25–2.5 mM, 12 h
[4] = cited from earlier work
[5] = CDK1 IC50, Table III, purified CDK1 enzyme
[6] = CDK1 IC50, text, dose-dependent inhibition, Fig. 1E-H

Chain of CDK4/cyclin D1 (P11802 whole entry): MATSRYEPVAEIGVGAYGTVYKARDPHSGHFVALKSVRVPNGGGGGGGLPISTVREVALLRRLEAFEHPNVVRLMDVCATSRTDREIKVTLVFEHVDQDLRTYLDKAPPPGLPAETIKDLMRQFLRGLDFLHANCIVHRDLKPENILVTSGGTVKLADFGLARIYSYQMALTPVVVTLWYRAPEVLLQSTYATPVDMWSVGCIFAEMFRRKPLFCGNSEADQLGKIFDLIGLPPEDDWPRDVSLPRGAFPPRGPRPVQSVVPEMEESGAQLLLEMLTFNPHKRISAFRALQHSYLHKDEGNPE
Chain of CDK4/cyclin D1 (P24385 whole entry partner): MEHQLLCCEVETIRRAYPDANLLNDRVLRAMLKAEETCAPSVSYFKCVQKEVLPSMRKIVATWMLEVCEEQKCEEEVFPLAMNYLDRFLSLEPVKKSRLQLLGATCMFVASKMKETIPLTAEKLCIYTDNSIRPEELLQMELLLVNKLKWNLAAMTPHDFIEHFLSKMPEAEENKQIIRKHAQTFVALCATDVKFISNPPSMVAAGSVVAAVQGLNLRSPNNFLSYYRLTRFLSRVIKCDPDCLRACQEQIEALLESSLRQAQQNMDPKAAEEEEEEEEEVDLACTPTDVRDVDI
Chain of CDK1/cyclin B1 (P14635 whole entry): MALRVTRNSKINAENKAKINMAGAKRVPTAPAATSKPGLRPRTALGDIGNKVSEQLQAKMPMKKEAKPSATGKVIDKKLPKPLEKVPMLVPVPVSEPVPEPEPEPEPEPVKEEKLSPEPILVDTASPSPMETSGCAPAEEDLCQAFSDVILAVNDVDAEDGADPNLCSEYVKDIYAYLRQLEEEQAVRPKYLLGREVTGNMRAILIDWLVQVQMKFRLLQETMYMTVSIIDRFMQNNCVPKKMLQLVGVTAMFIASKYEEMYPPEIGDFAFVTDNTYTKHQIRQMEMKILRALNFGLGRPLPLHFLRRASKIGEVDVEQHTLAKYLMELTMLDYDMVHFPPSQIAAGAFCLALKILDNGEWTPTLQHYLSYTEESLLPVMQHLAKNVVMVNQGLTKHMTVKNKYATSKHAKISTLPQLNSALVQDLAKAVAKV
Chain of CDK1/cyclin B1 (P06493 whole entry): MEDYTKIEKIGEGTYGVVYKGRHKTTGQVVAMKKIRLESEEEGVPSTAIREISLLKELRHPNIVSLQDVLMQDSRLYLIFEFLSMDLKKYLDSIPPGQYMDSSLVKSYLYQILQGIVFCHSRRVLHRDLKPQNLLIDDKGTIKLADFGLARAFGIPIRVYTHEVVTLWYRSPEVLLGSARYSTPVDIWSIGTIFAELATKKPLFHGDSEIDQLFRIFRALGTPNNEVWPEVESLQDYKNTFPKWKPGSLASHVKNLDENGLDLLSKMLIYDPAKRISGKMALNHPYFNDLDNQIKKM
Chain of CDK6/cyclin D1 (Q00534 whole entry): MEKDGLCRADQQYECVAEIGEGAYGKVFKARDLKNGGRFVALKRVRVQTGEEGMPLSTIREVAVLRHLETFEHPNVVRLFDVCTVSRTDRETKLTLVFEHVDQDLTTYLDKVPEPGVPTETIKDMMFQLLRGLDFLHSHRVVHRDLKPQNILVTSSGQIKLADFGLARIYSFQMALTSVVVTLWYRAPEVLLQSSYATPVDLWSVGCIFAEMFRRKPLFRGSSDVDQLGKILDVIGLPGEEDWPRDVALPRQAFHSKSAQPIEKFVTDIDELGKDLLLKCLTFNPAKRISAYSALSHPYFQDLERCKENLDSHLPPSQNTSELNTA
Chain of CDK6/cyclin D1 (P24385 whole entry partner): as the sequence (P24385 whole entry partner) above
Chain of cellular CDK1 in HCT-116 cells (P06493 whole entry): as the sequence (P06493 whole entry) above

O=C(O)c1cccc(O)c1O [2,3-DHBA, 2,3-dihydroxy-benzoic acid]
effect on CDK6 enzyme activity (in words) (CDK6/cyclin D1): inhibited
inhibition at 500 µM (CDK6/cyclin D1): 28%
effect on CDK4 enzyme activity (in words) (CDK4/cyclin D1): failed to inhibit; also recorded: either no or marginal effect
IC50 (CDK1/cyclin B1; [5]): 386 µM
IC50 (CDK1/cyclin B1; [6]): 386 µM
inhibition of CDK1 enzyme activity (CDK1/cyclin B1): 55%
effect on CDK2 enzyme activity (in words) (CDK2/cyclin A2 [1]): did not inhibit; also recorded: either no or marginal effect
IC50 (HCT-116 cells): 1.78 mM
IC50 at 72 h (MTT cytotoxicity assay): ~1.8 mM

Nc1ccc(O)c(C(=O)O)c1 [5-aminosalicylic acid, reference compound]
effect on CDK1 enzyme activity (in words) (CDK1/cyclin B1): did not show any inhibition
effect on CDK1 enzyme activity (in words) (CDK1/cyclin B1; listed as 5-amino-salicylic acid): failed to inhibit

O=C(O)c1cc(O)c(O)c(O)c1 [3,4,5-THBA, gallic acid]
effect on CDK1 enzyme activity (in words) (CDK1/cyclin B1): did not show any inhibitory effect; also recorded: failed to inhibit

O=C(O)c1cc(O)cc(O)c1 [3,5-DHBA]
effect on CDK1 enzyme activity (in words) (CDK1/cyclin B1): failed to inhibit

O=C(O)c1ccc(O)c(O)c1 [3,4-DHBA]
effect on CDK1 enzyme activity (in words) (CDK1/cyclin B1): did not show any inhibition; also recorded: failed to inhibit

O=C(O)c1c(O)cc(O)cc1O [2,4,6-THBA, 2,4,6-trihydroxybenzoic acid]
effect on CDK6 enzyme activity (in words) (CDK6/cyclin D1): inhibited
inhibition at 500 µM (CDK6/cyclin D1): 40%
effect on CDK4 enzyme activity (in words) (CDK4/cyclin D1): inhibited
inhibition at 500 µM (CDK4/cyclin D1; read-out: inhibition of CDK4 activity): 45%
IC50 (CDK1/cyclin B1; [5]): 226 µM
effect on CDK1 enzyme activity (in words) (CDK1/cyclin B1): inhibited
IC50 (CDK2/cyclin A2 [1]): ~300 µM
effect on CDK2 enzyme activity (in words) (CDK2/cyclin A2 [1]): dose-dependent inhibition; also recorded: inhibited
IC50 (HCT-116 cells): 0.785 mM
IC50 at 72 h (MTT cytotoxicity assay): 0.8 mM

CC(=O)Oc1ccccc1C(=O)O [Aspirin]
effect on CDK2 enzyme activity (in words), previous study (CDK2/cyclin A2 [2]): failed to inhibit
effect on CDK6 enzyme activity (in words) (CDK6/cyclin D1): did not affect
effect on CDK4 enzyme activity (in words) (CDK4/cyclin D1): failed to inhibit
acetylation of cellular CDK1 (in words) [3]: acetylated in aspirin treated samples in a dose-dependent fashion
oral bioavailability [4]: 40–50%
effect on CDK1 enzyme activity (in words) (CDK1/cyclin B1): do not inhibit; also recorded: failed to inhibit
effect on CDK2 enzyme activity (in words) (CDK2/cyclin A2 [1]): did not inhibit

CN1CC[C@H](c2c(O)cc(O)c3c(=O)cc(-c4ccccc4Cl)oc23)[C@H](O)C1 [flavopiridol, reference compound]
effect on CDK1 enzyme activity (in words) (CDK1/cyclin B1): dose-dependently inhibited

O=C(O)c1ccccc1 [benzoic acid, reference compound]
effect on CDK1 enzyme activity (in words) (CDK1/cyclin B1): did not show any inhibition; also recorded: failed to inhibit

O=C(O)c1c(O)cccc1O [2,6-DHBA, 2,6-dihydroxybenzoic acid]
effect on CDK6 enzyme activity (in words) (CDK6/cyclin D1): inhibited
inhibition at 500 µM (CDK6/cyclin D1): 37%
effect on CDK4 enzyme activity (in words) (CDK4/cyclin D1): failed to inhibit; also recorded: either no or marginal effect
IC50 (CDK1/cyclin B1; [5]): 365 µM
IC50 (CDK1/cyclin B1; [6]): 365 µM
inhibition of CDK1 enzyme activity (CDK1/cyclin B1): 65%
effect on CDK2 enzyme activity (in words) (CDK2/cyclin A2 [1]): did not inhibit; also recorded: either no or marginal effect
IC50 (HCT-116 cells): 1.95 mM
IC50 at 72 h (MTT cytotoxicity assay): 1.9 mM

O=C(O)c1cc(O)ccc1O [2,5-DHBA, 2,5-dihydroxybenzoic acid]
inhibition of CDK1 enzyme activity (CDK1/cyclin B1): 22%

O=C(O)c1ccccc1O [Salicylic acid, reference compound]
effect on CDK2 enzyme activity (in words), previous study (CDK2/cyclin A2 [2]): failed to inhibit
effect on CDK6 enzyme activity (in words) (CDK6/cyclin D1): did not affect
effect on CDK4 enzyme activity (in words) (CDK4/cyclin D1): failed to inhibit
half-life ([4]; depending upon the dose): 4 to 6 h
conjugation with glycine to salicyluric acid ([4]; liver): 20–65%
effect on CDK1 enzyme activity (in words) (CDK1/cyclin B1): do not inhibit; also recorded: failed to inhibit
effect on CDK2 enzyme activity (in words) (CDK2/cyclin A2 [1]): did not inhibit

O=C(O)c1ccc(O)cc1O [2,4-DHBA, 2,4-dihydroxybenzoic acid]
inhibition of CDK1 enzyme activity (CDK1/cyclin B1): 25%
